SKN-1 inh: inhibitors of C. elegans SKN-1; 0.49% of 360,000 active; C. elegans VP596 Pgst-4::GFP/RFP ratio, acrylamide-induced, 24 h; inhibition, % at 21.8 µM;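 active means interference check ratio from 0.5 to 1.5 plus GFP to RFP signal ratio inhibition reaching or exceeding a fixed threshold, cut at about 30% in these data, passing the limit was not always enough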
ADAM17 inh: inhibits human ADAM17; 0.83% of 370,000 active; recombinant ADAM17, EDANS/DABCYL FRET peptide cleavage; P78536; inhibition, % at 6.95 µM;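 active means inhibition above the mean of compounds lying between control limits plus 3 SD, set per campaign, cut at about 8.5% in these data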;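 further: 0% = DMSO-only wells as the low control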
GRIN3A LBD mod: modulates the human NR3A ligand-binding domain; NR3A LBD differential scanning fluorimetry, Tm shift; 0% = protein alone, 100% = glycine-bound protein; Tm shift relative to glycine control, % at 25 µM; 2.5% of 340,000 active;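 active means melting temperature shift of at least 10% of the positive control shift, at one fixed dose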
MT1-MMP act inh: inhibitors of human MT1-MMP activation. P50281. AID 651647. GFP/RFP ratio change, % at 20 µM. 0.061% of 360,000 active. HT1080 RFP-PRO-GFP cells, GFP/RFP ratio fluorescence, overnight; percent of plate control window, DMSO zero;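 active means GFP/RFP ratio change of at least 30% with cell ATP level not reduced by more than half and red fluorescence within 50% of control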
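system = RFP-PRO-GFP reporter HT1080 cells | dosing = 20 µM single dose, 1% DMSO | timing = overnight cell settling, then overnight compound exposure, 37 °C, 5% CO2 | read-out basis = GFP/RFP fluorescence ratio | controls = DMSO and RFP-L50D-GFP cell wells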
MPTP inh: blocks calcium-induced mitochondrial swelling. isolated mouse mitochondria, Ca2+ swelling absorbance, 30 min. inhibition, % at 10 µM. 1.4% of 360,000 active;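 active means inhibition of 50% or more, scaled per plate between neutral and stimulator controls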;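 further: 0% = DMSO wells given calcium and 100% = 1 mM EGTA wells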
ADAM10 inh: ADAM10 inhibition, QFRET primary screen | O14672 | recombinant ADAM10, EDANS/DABCYL FRET peptide cleavage, 3 h | inhibition, % at 7 µM | 0.62% of 370,000 active;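 active means inhibition above a per-campaign cutoff equal to the mean of compounds falling between control-based bounds plus 3 SD, cut at about 20% in these data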;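 further: 0% = DMSO wells while the 100% control is not disclosed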
Target sequence (O14672 214-748 limits assumed): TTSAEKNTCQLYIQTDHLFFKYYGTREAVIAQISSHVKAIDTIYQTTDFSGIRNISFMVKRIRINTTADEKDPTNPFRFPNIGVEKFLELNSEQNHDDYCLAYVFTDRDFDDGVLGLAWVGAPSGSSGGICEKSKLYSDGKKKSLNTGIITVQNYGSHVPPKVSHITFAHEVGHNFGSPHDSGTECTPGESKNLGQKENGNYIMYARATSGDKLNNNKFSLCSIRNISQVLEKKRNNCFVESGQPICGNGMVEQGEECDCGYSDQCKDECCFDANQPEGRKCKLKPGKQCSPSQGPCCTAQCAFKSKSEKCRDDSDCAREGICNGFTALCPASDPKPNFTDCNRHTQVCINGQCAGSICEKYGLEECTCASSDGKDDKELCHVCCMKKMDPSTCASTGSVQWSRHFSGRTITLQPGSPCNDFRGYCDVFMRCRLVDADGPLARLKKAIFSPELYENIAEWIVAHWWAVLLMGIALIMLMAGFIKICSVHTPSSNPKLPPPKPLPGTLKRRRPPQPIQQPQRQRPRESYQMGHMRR
ADAM10 counter: inhibits human ADAM10 in ADAM17 exosite counter-screen; shares compounds with ADAM17 inh; inhibition, % at 6.95 µM; recombinant ADAM10, EDANS/DABCYL FRET peptide cleavage, 3 h; 47% of 2,900 active;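 active means mean inhibition over the triplicate runs exceeds the activity threshold set in the earlier primary screen, cut at about 20% in these data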;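 further: 0% = DMSO wells and 100% = marimastat wells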
ADAM17 confirm: confirmation of inhibitors of human ADAM17; shares compounds with ADAM17 inh; recombinant ADAM17, EDANS/DABCYL QFRET peptide cleavage; inhibition, % at 6.95 µM; 65% of 2,900 active;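 active means mean inhibition across replicates above the hit cutoff set in the primary screen, cut at about 8.5% in these data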;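 further: 0% = DMSO wells and 100% = marimastat wells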
An asterisk follows results filed as active; nt = not tested or not shown. Most compounds without a hit are left out; they make up all but 4.7% or so of the library.

SMILES | SKN-1 inh | ADAM17 inh | GRIN3A LBD mod | MT1-MMP act inh | MPTP inh | ADAM10 inh | ADAM10 counter | ADAM17 confirm
Cc1[nH]c2ccc(C(=O)NCCCN(C)C3CCCCC3)cc2c1C | -3.6 | 8.7* | -1.5 | 0.7 | 0.5 | 0.1 | -49.3 | -10.3
CCCc1noc(-c2cccc([N+](=O)[O-])c2)n1 | 25.5 | -2.2 | -0.2 | -1.3 | 0.6 | 0.9 | nt | nt
COC(=O)c1cc(NC(=O)C2COc3ccccc3O2)ccc1Cl (configuration not stated) | 13.5 | -1.6 | -0.5 | 0.8 | 1.1 | 10.7 | nt | nt
COc1cc(NC(=O)Nc2cccc3cccnc23)cc(OC)c1OC | -15.0 | 13.2* | -6.4 | 6.3 | 1.8 | 13.2 | 7.4 | 7.4
CC(C)(C)C(=O)NC(=S)Nc1ccccc1N1CCCC1 | 11.5 | 0.6 | -3.7 | 1.6 | -0.4 | 3.9 | nt | nt
CC(C)Cc1cc(C(=O)N2CCCC(CO)(Cc3ccc(F)cc3)C2)no1 (configuration not stated) | 23.9 | 3.0 | -2.4 | 0.9 | 0.3 | -3.6 | nt | nt
CCOc1ccc(NC(=O)CN2CCN(c3ccc(F)cc3)CC2)cc1S(=O)(=O)N1CCCC1 | -6.5 | 10.5* | nt | 4.1 | 0.7 | -0.9 | 2.4 | 4.5
Nc1ccc(C(=O)N/N=C/c2cn(Cc3ccccc3)c3ccccc23)cc1 | -3.6 | 1.3 | 5.7 | 0.6 | -0.1 | -12.1 | nt | nt
Cc1ccc(C)c(S(=O)(=O)N(C)Cc2cccs2)c1 | -22.6 | 8.8* | -1.4 | -0.7 | 0.6 | -0.8 | 23.5* | 12.3*
COc1cc(CCC(=O)OCC(=O)Nc2cccc(S(=O)(=O)N(C)C)c2)cc(OC)c1OC | 2.9 | 0.4 | -1.0 | 1.5 | 0.2 | -2.4 | nt | nt
O=C(OCCC1Oc2cccnc2NC1=O)c1ccc([N+](=O)[O-])cc1 (configuration not stated) | nt | 9.1* | nt | nt | nt | 12.7 | 2.0 | 5.8
Nc1n[nH]c(N)c1N=Nc1ccc(Cl)cc1 | 4.2 | 10.5* | -4.3 | 2.0 | 0.5 | 16.6 | 2.1 | 2.1
CCOc1ccc(CCNC(=O)COC(=O)c2cccc(OC)c2O)cc1OCC | -6.5 | -0.4 | -1.0 | 0.1 | -4.7 | -1.2 | nt | nt
CCCNc1nc2c(c(=O)[nH]c(=O)n2C)n1CCC(C)C | -33.5 | 8.8* | -0.1 | 2.0 | -3.0 | 4.5 | 24.5* | 13.0*
C#CCNC(=O)C[C@H]1C[C@@]2(C(=O)OC)C(=C[C@H](C(C)C)O[C@@H]2C2CC2)N(Cc2cccc3ccccc23)C1=O | nt | 8.9* | nt | nt | nt | 10.0 | 6.3 | 7.6
COc1cc(/C=N/S(=O)(=O)CCc2ccccc2)cc(OC)c1O | -4.2 | 4.1 | -2.4 | 5.4 | 7.1 | 4.5 | nt | nt
CCOC(=O)N1CCc2c(sc(NC(=O)CCS(=O)(=O)c3ccccc3)c2C(N)=O)C1 | -5.7 | 0.2 | -1.7 | -9.4 | -0.4 | -1.7 | nt | nt
CCOc1ccc(-c2nc(CCl)cs2)cc1 | 16.9 | -7.2 | -1.2 | -2.4 | 2.4 | -17.4 | nt | nt
CCCCNS(=O)(=O)c1ccc2nc(SCC(=O)Nc3ccccc3Cl)[nH]c2c1 | 5.7 | 9.9* | 5.0 | -4.0 | 20.0 | 19.7 | 25.7* | 12.4*
O=C1NCCN1c1ccccc1 | -11.8 | -2.3 | -0.2 | -2.7 | -0.6 | -11.4 | nt | nt
CCC1CCCCN1CCCNC(=O)CSc1nc2nc(C)c(Cc3ccccc3)c(C)n2n1 (configuration not stated) | -9.6 | 2.2 | 0.2 | 2.4 | -1.5 | -0.5 | nt | nt
Cc1ccc(S(=O)(=O)N2CCCCC2)cc1NC(=O)Cc1c[nH]c2ccccc12 | 11.8 | 8.8* | -10.2 | -1.8 | 1.5 | 4.1 | -1.6 | 1.5
COC(=O)CN1CCN(C(=O)c2csc(N3CCOCC3)n2)CC1 | nt | 0.5 | nt | nt | nt | 1.3 | nt | nt

Screens deposited in PubChem by several laboratories.
